Measurements taken from ChEMBL document CHEMBL4689842, “EUbOPEN Chemogenomics Library wave 1” (2021).

Tested on: HEK-293T
Test: Multiplex assay against HEK293T;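 as to Population Tubulin-Different-Phenotype (%): share of the cells with healthy nuclei that show this phenotype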
Assay type: toxicity, cell-based
Conditions: human
In short: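 Imaging took place on a CQ1 microscope at 37°C and 5% CO2 once compound had been added to live cells stained at seeding with Hoechst33342, BioTracker Green Microtubule Cytoskeleton Dye, MitoTracker Red and Annexin V Alexa Fluor 680. CellPathfinder machine-learning gating classed cells as Hoechst high-intensity objects or normal cells, classed normal cells as having healthy, pyknosed or fragmented nuclei, and classed pyknosed cells as mitotic or apoptotic. Tubulin, mitochondrial-mass and membrane-permeability phenotypes are per cents of the healthy-nucleus cells.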

[1] = 12 h, 1 µM, compound concentration 1 uM, replicate 1
[2] = 12 h, 1 µM, compound concentration 1 uM, replicate 2
[3] = 12 h, 10 µM, compound concentration 10 uM, replicate 1
[4] = 12 h, 10 µM, compound concentration 10 uM, replicate 2
[5] = 24 h, 1 µM, compound concentration 1 uM, replicate 1
[6] = 24 h, 1 µM, compound concentration 1 uM, replicate 2
[7] = 24 h, 10 µM, compound concentration 10 uM, replicate 1
[8] = 24 h, 10 µM, compound concentration 10 uM, replicate 2
[9] = 48 h, 1 µM, compound concentration 1 uM, replicate 1
[10] = 48 h, 1 µM, compound concentration 1 uM, replicate 2
[11] = 48 h, 10 µM, compound concentration 10 uM, replicate 1
[12] = 48 h, 10 µM, compound concentration 10 uM, replicate 2

CN1C(=O)[C@@H](NC(=O)c2cc3ccccc3[nH]2)N=C(c2ccccc2)c2ccccc21 [DEVAZEPIDE]
Population Apoptotic (%) [1]: 49% | Population Fragmented Nuclei (%) [1]: 9% | Population Healthy Nuclei (%) [1]: 38% | Population Hoechst High Intensity Objects (%) [1]: 11% | Population Membrane Permeable-Phenotype (%) [1]: 8% | Population Mitochondria Different-Phenotype (%) [1]: 73% | Population Mitotic Cells (%) [1]: 50% | Population Normal (%) [1]: 88% | Population Pyknosed Nuclei (%) [1]: 52% | Population Tubulin-Different-Phenotype (%) [1]: 50% | Total Cell Count [1]: 314 | Population Apoptotic (%) [2]: 12% | Population Fragmented Nuclei (%) [2]: 6% | Population Healthy Nuclei (%) [2]: 36% | Population Hoechst High Intensity Objects (%) [2]: 3% | Population Membrane Permeable-Phenotype (%) [2]: 9% | Population Mitochondria Different-Phenotype (%) [2]: 34% | Population Mitotic Cells (%) [2]: 87% | Population Normal (%) [2]: 96% | Population Pyknosed Nuclei (%) [2]: 56% | Population Tubulin-Different-Phenotype (%) [2]: 28% | Total Cell Count [2]: 205 | Population Apoptotic (%) [3]: 58% | Population Fragmented Nuclei (%) [3]: 11% | Population Healthy Nuclei (%) [3]: 24% | Population Hoechst High Intensity Objects (%) [3]: 15% | Population Membrane Permeable-Phenotype (%) [3]: 5% | Population Mitochondria Different-Phenotype (%) [3]: 88% | Population Mitotic Cells (%) [3]: 41% | Population Normal (%) [3]: 84% | Population Pyknosed Nuclei (%) [3]: 63% | Population Tubulin-Different-Phenotype (%) [3]: 76% | Total Cell Count [3]: 287 | Population Apoptotic (%) [4]: 25% | Population Fragmented Nuclei (%) [4]: 4% | Population Healthy Nuclei (%) [4]: 34% | Population Hoechst High Intensity Objects (%) [4]: 3% | Population Membrane Permeable-Phenotype (%) [4]: 15% | Population Mitochondria Different-Phenotype (%) [4]: 48% | Population Mitotic Cells (%) [4]: 74% | Population Normal (%) [4]: 96% | Population Pyknosed Nuclei (%) [4]: 60% | Population Tubulin-Different-Phenotype (%) [4]: 66% | Total Cell Count [4]: 228 | Population Apoptotic (%) [5]: 48% | Population Fragmented Nuclei (%) [5]: 11% | Population Healthy Nuclei (%) [5]: 36% | Population Hoechst High Intensity Objects (%) [5]: 13% | Population Membrane Permeable-Phenotype (%) [5]: 3% | Population Mitochondria Different-Phenotype (%) [5]: 67% | Population Mitotic Cells (%) [5]: 51% | Population Normal (%) [5]: 86% | Population Pyknosed Nuclei (%) [5]: 51% | Population Tubulin-Different-Phenotype (%) [5]: 52% | Total Cell Count [5]: 327 | Population Apoptotic (%) [6]: 14% | Population Fragmented Nuclei (%) [6]: 4% | Population Healthy Nuclei (%) [6]: 57% | Population Hoechst High Intensity Objects (%) [6]: 2% | Population Membrane Permeable-Phenotype (%) [6]: 15% | Population Mitochondria Different-Phenotype (%) [6]: 20% | Population Mitotic Cells (%) [6]: 85% | Population Normal (%) [6]: 97% | Population Pyknosed Nuclei (%) [6]: 37% | Population Tubulin-Different-Phenotype (%) [6]: 34% | Total Cell Count [6]: 231 | Population Apoptotic (%) [7]: 56% | Population Fragmented Nuclei (%) [7]: 16% | Population Healthy Nuclei (%) [7]: 15% | Population Hoechst High Intensity Objects (%) [7]: 17% | Population Membrane Permeable-Phenotype (%) [7]: 5% | Population Mitochondria Different-Phenotype (%) [7]: 91% | Population Mitotic Cells (%) [7]: 43% | Population Normal (%) [7]: 82% | Population Pyknosed Nuclei (%) [7]: 67% | Population Tubulin-Different-Phenotype (%) [7]: 91% | Total Cell Count [7]: 284 | Population Apoptotic (%) [8]: 41% | Population Fragmented Nuclei (%) [8]: 7% | Population Healthy Nuclei (%) [8]: 46% | Population Hoechst High Intensity Objects (%) [8]: 4% | Population Membrane Permeable-Phenotype (%) [8]: 15% | Population Mitochondria Different-Phenotype (%) [8]: 47% | Population Mitotic Cells (%) [8]: 58% | Population Normal (%) [8]: 95% | Population Pyknosed Nuclei (%) [8]: 46% | Population Tubulin-Different-Phenotype (%) [8]: 74% | Total Cell Count [8]: 245 | Population Apoptotic (%) [9]: 50% | Population Fragmented Nuclei (%) [9]: 15% | Population Healthy Nuclei (%) [9]: 28% | Population Hoechst High Intensity Objects (%) [9]: 16% | Population Membrane Permeable-Phenotype (%) [9]: 6% | Population Mitochondria Different-Phenotype (%) [9]: 48% | Population Mitotic Cells (%) [9]: 50% | Population Normal (%) [9]: 83% | Population Pyknosed Nuclei (%) [9]: 55% | Population Tubulin-Different-Phenotype (%) [9]: 41% | Total Cell Count [9]: 356 | Population Apoptotic (%) [10]: 9% | Population Fragmented Nuclei (%) [10]: 5% | Population Healthy Nuclei (%) [10]: 74% | Population Hoechst High Intensity Objects (%) [10]: 4% | Population Membrane Permeable-Phenotype (%) [10]: 7% | Population Mitochondria Different-Phenotype (%) [10]: 11% | Population Mitotic Cells (%) [10]: 90% | Population Normal (%) [10]: 95% | Population Pyknosed Nuclei (%) [10]: 20% | Population Tubulin-Different-Phenotype (%) [10]: 34% | Total Cell Count [10]: 361 | Population Apoptotic (%) [11]: 66% | Population Fragmented Nuclei (%) [11]: 24% | Population Healthy Nuclei (%) [11]: 6% | Population Hoechst High Intensity Objects (%) [11]: 22% | Population Membrane Permeable-Phenotype (%) [11]: 7% | Population Mitochondria Different-Phenotype (%) [11]: 100% | Population Mitotic Cells (%) [11]: 33% | Population Normal (%) [11]: 77% | Population Pyknosed Nuclei (%) [11]: 69% | Population Tubulin-Different-Phenotype (%) [11]: 84% | Total Cell Count [11]: 276 | Population Apoptotic (%) [12]: 63% | Population Fragmented Nuclei (%) [12]: 12% | Population Healthy Nuclei (%) [12]: 44% | Population Hoechst High Intensity Objects (%) [12]: 5% | Population Membrane Permeable-Phenotype (%) [12]: 22% | Population Mitochondria Different-Phenotype (%) [12]: 41% | Population Mitotic Cells (%) [12]: 36% | Population Normal (%) [12]: 94% | Population Pyknosed Nuclei (%) [12]: 43% | Population Tubulin-Different-Phenotype (%) [12]: 64% | Total Cell Count [12]: 237
